Source: ChEMBL document CHEMBL1687700, “Discovery of an Orally Efficacious Imidazo[5,1-f][1,2,4]triazine Dual Inhibitor of IGF-1R and IR” (ACS Med Chem Lett, 2010)
Blank lines part the entries; values can stand above or below the compound they belong to.

What was measured:
[1] = Permeability of the compound by PAMPA assay at pH 5.0; assay type: ADME; details: read-out: permeability
Summary of the method: (§1)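 Parallel artificial membrane permeability assay run at pH 5.0 and pH 7.4; permeability reported in nm/s.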

[2] = Volume of distribution at steady state in CD-1 mouse at 5 mg/kg, iv administered as single dose; assay type: ADME, organism-based; set-up: dose 5 mg/kg, route intravenous; details: in vivo, read-out: Vdss
[3] = Oral bioavailability in CD-1 mouse at 25 mg/kg, po administered as single dose; assay type: ADME, organism-based; details: CD-1, mouse, in vivo
[4] = Cmax in CD-1 mouse plasma at 25 mg/kg, po administered as single dose; assay type: ADME, organism-based; set-up: dose 25 mg/kg, route oral
[5] = Permeability of the compound by PAMPA assay at pH 7.4; assay type: ADME; details: read-out: permeability; summary of the method: as §1
[6] = Clearance in CD-1 mouse at 5 mg/kg, iv administered as single dose; assay type: ADME, organism-based; set-up: dose 5 mg/kg, route intravenous; details: in vivo
[7] = Plasma protein binding in rat; assay type: ADME, cell-free; details: read-out: PPB (converted)
Summary of the method: (§2)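 Plasma protein binding determined by ultracentrifugation in mouse, rat and human plasma; percent bound reported.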

[8] = Antitumor activity against human GEO cells xenografted in CD-1 nu/nu mouse assessed as tumor growth inhibition at 10 mg/kg, po bid administered for 14 days; assay type: functional; details: 336 h, read-out: TGI
Summary of the method: (§3)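 Nude mouse xenografts dosed orally (HCl salt in 40% w/v hydroxypropyl-β-cyclodextrin) once or twice daily for 14 days; tumor volume expressed as percentage of initial volume, mean ± SE; body weight monitored.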

[9] = Oral bioavailability in CD-1 mouse at 25 mg/kg administered as single dose; assay type: ADME, organism-based; details: in vivo
[10] = AUC in rhesus monkey at 30 mg/kg, po administered as single dose; assay type: ADME, organism-based, Macaca mulatta; set-up: dose 30 mg/kg, route oral; details: plasma
Summary of the method: (§4)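 Rhesus monkey (male), single oral dose of the HCl salt in 40% w/v hydroxypropyl-β-cyclodextrin vehicle; median PK parameters reported; bioavailability referenced to a 5 mg/kg iv dose.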

[11] = Antitumor activity against human GEO cells xenografted in CD-1 nu/nu mouse assessed as tumor growth inhibition at 20 mg/kg, po administered once daily for 14 days; assay type: functional; details: 336 h, read-out: TGI; summary of the method: as §3
[12] = AUC in CD-1 mouse at 25 mg/kg, po administered as single dose; assay type: ADME, organism-based; set-up: dose 25 mg/kg, route oral; details: plasma
Summary of the method: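 Single oral dose of 25 mg/kg, given as the HCl salt in 40% w/v hydroxypropyl-β-cyclodextrin, to female mice. Plasma exposure is reported as AUC (ng h/mL), with median values given. CL and Vss come from a separate 5 mg/kg iv dose.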

[13] = system: NIH3T3; assay: Antitumor activity against mouse NIH/3T3 cells xenografted in CD-1 nu/nu mouse assessed as tumor growth inhibition at 10 mg/kg, po bid administered for 14 days; assay type: functional; details: NIH3T3, 336 h
[14] = system: Mus musculus; assay: Inhibition of IR phosphorylation in human GEO cells xenografted in CD-1 nu/nu mouse at 10 mg/kg, po administered as single dose in 40% Trappsol; assay type: functional; details: CD-1, GEO
Summary of the method: (§5)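 GEO xenograft mice given a single 10 mg/kg oral dose; tumors and plasma sampled over time; tumor pIGF-1R and pIR content expressed as percentage of vehicle-treated controls alongside plasma drug level; means ± SD.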

[15] = Clearance in rhesus monkey at 5 mg/kg, iv administered as single dose; assay type: ADME, organism-based, Macaca mulatta; set-up: dose 5 mg/kg, route intravenous; details: in vivo
Summary of the method: (§6)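 Single 5 mg/kg iv dose used to derive clearance and Vss; median values reported per species (female rat, male rhesus monkey).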

[16] = Oral bioavailability in rhesus monkey at 30 mg/kg administered as single dose; assay type: ADME, organism-based, Macaca mulatta; details: in vivo; summary of the method: as §4
[17] = Plasma protein binding in mouse; assay type: ADME, cell-free; details: read-out: PPB (converted); summary of the method: as §2
[18] = Plasma protein binding in human; assay type: ADME, cell-free; details: read-out: PPB (converted); summary of the method: as §2
[19] = system: Mus musculus; assay: Inhibition of human IGF1R phosphorylation in human GEO cells xenografted in CD-1 nu/nu mouse at 20 mg/kg, po administered once daily for 14 days; assay type: functional; details: CD-1, GEO, 336 h
Summary of the method: (§7)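 GEO xenografts dosed orally for 14 days (qd or bid); tumors removed after last dose, up to 24 h, for pIGF-1R and pIR content relative to vehicle controls; means ± SE.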

[20] = system: Mus musculus; assay: Inhibition of human IGF1R phosphorylation in human GEO cells xenografted in CD-1 nu/nu mouse at 10 mg/kg, po administered as single dose in 40% Trappsol after 16 hrs; assay type: functional; details: CD-1, GEO; summary of the method: as §5
[21] = system: Mus musculus; assay: Inhibition of human IGF1R phosphorylation in human GEO cells xenografted in CD-1 nu/nu mouse at 5 mg/kg, po bid administered for 14 days; assay type: functional; details: CD-1, GEO, 336 h; summary of the method: as §7
[22] = Cmax in CD-1 mouse at 25 mg/kg, po administered as single dose; assay type: ADME, organism-based; set-up: dose 25 mg/kg, route oral; details: in vivo
[23] = Volume of distribution at steady state in rhesus monkey at 5 mg/kg, iv administered as single dose; assay type: ADME, organism-based, Macaca mulatta; set-up: dose 5 mg/kg, route intravenous; details: in vivo, read-out: Vdss; summary of the method: as §6
[24] = system: Mus musculus; assay: Inhibition of human IGF1R phosphorylation in human GEO cells xenografted in CD-1 nu/nu mouse at 10 mg/kg, po administered as single dose in 40% Trappsol upto 8 hrs; assay type: functional; details: CD-1, GEO; summary of the method: as §5
[25] = Antitumor activity against human GEO cells xenografted in CD-1 nu/nu mouse assessed as tumor growth inhibition at 5 mg/kg, po bid administered for 14 days; assay type: functional; details: 336 h, read-out: TGI; summary of the method: as §3
[26] = system: Mus musculus; assay: Inhibition of IR phosphorylation in human GEO cells xenografted in CD-1 nu/nu mouse at 5 mg/kg, po bid administered for 14 days; assay type: functional; details: CD-1, GEO, 336 h; summary of the method: as §7
[27] = Plasma concentration in human GEO cells xenografted CD-1 nu/nu mouse at 10 mg/kg, po administered as single dose in 40% Trappsol after 16 hrs; assay type: ADME, organism-based; set-up: dose 10 mg/kg, route oral; summary of the method: as §5
[28] = Plasma concentration in human GEO cells xenografted CD-1 nu/nu mouse at 10 mg/kg, po administered as single dose in 40% Trappsol upto 8 hrs; assay type: ADME, organism-based; set-up: dose 10 mg/kg, route oral; summary of the method: as §5
[29] = Cmax in rhesus monkey at 30 mg/kg, po administered as single dose; assay type: ADME, organism-based, Macaca mulatta; set-up: dose 30 mg/kg, route oral; details: in vivo; summary of the method: as §4
[30] = system: Mus musculus; assay: Inhibition of human IGF1R phosphorylation in human GEO cells xenografted in CD-1 nu/nu mouse at 10 mg/kg, po bid administered for 14 days; assay type: functional; details: CD-1, GEO, 336 h; summary of the method: as §7

Papp [1]: 20.4 ×10⁻⁶ cm/s | Vd [2]: 1.2 L/kg | bioavailability [3]: 18% | Cmax [4]: 3.1 µM | Papp [5]: 105 ×10⁻⁶ cm/s | clearance [6]: 7 mL/min/kg
Structure (SMILES): Nc1ncnn2c1c(-c1ccc3ccc(-c4ccccc4)nc3c1F)nc2[C@H]1C[C@@H](N2CCN(C=O)CC2)C1

fraction unbound [7]: 0.034 | bioavailability [9]: 100% | AUC [10]: 31.4 µg·h/mL | AUC [12]: 240 µg·h/mL | clearance [15]: 15 mL/min/kg | bioavailability [16]: 97% | fraction unbound [17]: 0.015 | fraction unbound [18]: 0.027 | Cmax [22]: 35.2 µM | Vd [23]: 0.55 L/kg | concentration at 16 h [27]: 0.38 µM | concentration at 8 h [28]: > 4 µM | Cmax [29]: 10.8 µM
Structure (SMILES): C[C@]1(O)C[C@@H](c2nc(-c3ccc4ccc(-c5ccccc5)nc4c3F)c3c(N)ncnn32)C1.Cl
inhibition in vivo at 10 mg/kg [8]: 91% | inhibition in vivo at 20 mg/kg [11]: 85% | inhibition in vivo at 10 mg/kg [13]: 100% | inhibition in vivo at 10 mg/kg [14]: 50% | inhibition in vivo at 20 mg/kg [19]: > 70% | inhibition in vivo at 10 mg/kg [20]: 50% | inhibition in vivo at 5 mg/kg [21]: 40% | inhibition in vivo at 10 mg/kg [24]: > 70% | inhibition in vivo at 5 mg/kg [25]: 31% | inhibition in vivo at 5 mg/kg [26]: 40% | inhibition in vivo at 10 mg/kg [30]: > 70%
